Consider five substances from publication PMC3899495 (Clinical Pharmacokinetics, 2013).

Like-named read-outs stand apart in the source and are kept apart here.

The conditions of data set [1]: cited from earlier work.
Data set [2] is classed as in vivo, human. The note with it: single 0.4 U/kg s.c., geometric mean (CV %), n = 6; for AUC0–∞ / C max: serum, ELISA. An outline of the steps: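 Subjects grouped by screening Cockcroft–Gault creatinine clearance. Non-dialysis subjects received one 0.4 U/kg subcutaneous dose (100 U/mL) into a lifted thigh skin fold at 0800 hours. Serum was sampled pre-dose through 120 h. Concentrations were measured by validated sandwich ELISA (mouse anti-human-insulin monoclonal capture, biotinylated mouse monoclonal detection; serum LLOQ 20 pM). Parameters came from individual concentration–time curves; CL/F = dose/AUC0–∞.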
In general terms: An ELISA detects its analyte on a solid surface through an enzyme-linked reagent.

A short description of data set [3]: Tolerability after single dose. The format is in vivo, human. To be noted: single 0.4 U/kg s.c. dose(s). In short, it runs like this: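 Adults 18–85 y, BMI ≤40 kg/m2, in five renal-function groups. 0.4 U/kg s.c. into thigh: non-ESRD once; ESRD twice, post-hemodialysis and ~13 h pre-hemodialysis. In-house ≥48 h; follow-up 7–21 days after last dose. Also physical exam, biochemistry, hematology, urinalysis. AEs graded for severity and relationship; severe hypoglycemia = requiring assistance (ADA). Blood glucose sampled to 68 h (ESRD) or 120 h.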

The conditions of data set [4]: cited from earlier work. The source holds these as a separate data set.
The conditions of data set [5]: varying degrees of impaired hepatic function; cited from earlier work.
[6] abbreviates: mild renal impairment (CLCR 50–80 mL/min).
[7] abbreviates: moderate renal impairment (CLCR 30–49 mL/min).
[8] abbreviates: normal renal function (CLCR >80 mL/min).
[9] abbreviates: severe renal impairment (CLCR <30 mL/min).

As for regular human insulin, the “effect of impaired renal function on pharmacokinetics” value (“effect of impaired renal function” below) in data set [1] (patients with diabetes) is listed as “affect the pharmacokinetics”.
In the case of insulin aspart, in data set [1], the “effect of impaired renal function” value is “reportedly unaffected”.
Regarding Insulin degludec, the “CL/F (apparent clearance, dose/AUC0–∞)” value in data set [2] (setting [6]) is recorded as 19.1 (31) mL/h/kg; in data set [2] (setting [7]) it was 20.5 (39) mL/h/kg; in data set [2] (setting [8]) it was 22.0 (32) mL/h/kg; in data set [2] (setting [9]) it was 18.9 (24) mL/h/kg. Also, the “AUC0–∞” value is on record as 126,096 (49) pmol·h/L in data set [2] (setting [6]), 117,646 (32) pmol·h/L in data set [2] (setting [7]), 109,472 (26) pmol·h/L in data set [2] (setting [8]) and 127,268 (28) pmol·h/L in data set [2] (setting [9]). Further, the C max is recorded as 3,502 (30) pmol/L in data set [2] (setting [6]), 3,237 (39) pmol/L in data set [2] (setting [7]), 3,085 (28) pmol/L in data set [2] (setting [8]) and 3,918 (28) pmol/L in data set [2] (setting [9]). Further, the severe adverse events entry in data set [3] (32 subjects exposed) was “None”. Also, the severe hypoglycemic episodes entry in data set [3] (all subjects) is on record as “No severe hypoglycemic episodes”. Besides, the “within-subject variability in glucose-lowering effect (AUC values) compared with insulin glargine” value in data set [4] is “four-times lower”. Besides, the “effect of impaired hepatic function on ultra-long pharmacokinetic properties” value in data set [5] is given as “preserved”.
As for insulin lispro, the “effect of impaired renal function” value in data set [1] (patients with diabetes) is reported as “affect the pharmacokinetics”.
As to insulin detemir, the “effect of impaired renal function” value in data set [1] is listed as “reportedly unaffected”.
